Test results as given in ChEMBL document CHEMBL3425449, “Identification of MK-8133: An orexin-2 selective receptor antagonist with favorable development properties” (Bioorg Med Chem Lett, 2015).
Values after ≈ are worked out from the molar mass of the structure shown.

Tests used:
Orexin receptor type 2 [1] = target: T1, Orexin receptor type 2 (Homo sapiens, UniProt O43614); assay: Antagonist activity against human OX2R expressed in CHOK1 cells assessed as inhibition of orexin A-induced […] Ca2+ mobilization by FLIPR assay; type: functional, cell-based, CHO-K1
T1 sequence (O43614 whole entry): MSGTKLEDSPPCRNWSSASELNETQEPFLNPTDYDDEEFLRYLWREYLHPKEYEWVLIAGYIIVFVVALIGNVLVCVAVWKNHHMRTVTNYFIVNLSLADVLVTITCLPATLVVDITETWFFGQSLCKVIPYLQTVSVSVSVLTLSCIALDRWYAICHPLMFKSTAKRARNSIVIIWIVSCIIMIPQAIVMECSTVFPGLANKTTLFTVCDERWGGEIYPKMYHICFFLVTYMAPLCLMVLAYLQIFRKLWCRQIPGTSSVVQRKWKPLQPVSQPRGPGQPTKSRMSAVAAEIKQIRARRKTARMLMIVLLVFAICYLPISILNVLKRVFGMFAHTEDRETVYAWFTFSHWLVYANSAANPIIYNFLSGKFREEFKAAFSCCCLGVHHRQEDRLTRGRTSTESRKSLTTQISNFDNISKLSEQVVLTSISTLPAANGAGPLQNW
How it was run: (§1)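 Cell-based FLIPR assay measuring Ca2+ flux as the functional read-out of orexin receptor antagonism. Target is the human orexin receptor expressed in CHO-K1 cells.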

[2] = target: T2, Orexin/Hypocretin receptor type 1 (Homo sapiens, UniProt O43613); assay: Displacement of [3H]-(S)-N-(biphenyl-2-yl)-1-(2-(1-methyl-1H-benzo[d]imidazol-2-ylthio)acetyl)pyrrolidine-2-carboxamide from human OX1R expressed in CHOK1 cells by radioligand binding assay; type: cell-based, CHO-K1
T2 sequence (O43613 whole entry): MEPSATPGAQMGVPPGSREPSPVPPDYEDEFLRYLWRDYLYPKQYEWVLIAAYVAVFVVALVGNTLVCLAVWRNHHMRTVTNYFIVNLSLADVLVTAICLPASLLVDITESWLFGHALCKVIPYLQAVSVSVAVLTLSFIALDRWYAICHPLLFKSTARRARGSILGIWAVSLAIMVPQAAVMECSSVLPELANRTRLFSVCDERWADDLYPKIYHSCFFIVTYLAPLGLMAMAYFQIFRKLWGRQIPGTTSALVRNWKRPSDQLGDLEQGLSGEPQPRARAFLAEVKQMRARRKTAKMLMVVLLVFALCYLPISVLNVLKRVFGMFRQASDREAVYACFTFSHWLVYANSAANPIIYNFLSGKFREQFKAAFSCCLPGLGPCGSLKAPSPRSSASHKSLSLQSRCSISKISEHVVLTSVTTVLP
How it was run: (§2)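 Radioligand competition binding on membranes from CHO-K1 cells overexpressing the human orexin receptor.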

Orexin receptor type 2 [3] = target: T1, Orexin receptor type 2; assay: Displacement of [3H]-(S)-N-(2-(1H-pyrrol-1-yl)phenyl)-1-(2-(1-methyl-1H-benzo[d]imidazol-2-ylthio)acetyl)pyrrolidine-2-carboxamide from human OX2R expressed in CHOK1 cells by radioligand binding assay; type: cell-based, CHO-K1; how it was run: as §2
[4] = target: T2, Orexin/Hypocretin receptor type 1; assay: Antagonist activity against human OX1R expressed in CHOK1 cells assessed as inhibition of orexin A-induced […] Ca2+ mobilization by FLIPR assay; type: functional, cell-based, CHO-K1; how it was run: as §1
CHO-K1 = assay: Selectivity index, ratio of IC50 for human OX1R expressed in CHOK1 cells to IC50 for human OX2R expressed in CHOK1 cells by FLIPR assay; type: cell-based
How it was run: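 Ratio of OX1R FLIPR IC50 to OX2R FLIPR IC50. Both come from Ca2+-flux assays on human orexin receptors expressed in CHO-K1 cells, each averaged over n ≥ 2 experiments.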

[5] = Solubility of the compound at pH 7; type: physicochemical; details: buffer
[6] = Lipophilicity, log D of the compound by HPLC method; type: physicochemical
[7] = Intrinsic clearance in human microsomes; type: ADME, Microsome
[8] = Clearance in Wistar Han rat at 10 mg/kg, po or 2 mg/kg, iv; type: ADME, organism-based; details: in vivo
How it was run: (§3)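 Pharmacokinetics in Wistar Han rats (n = 2) after intravenous and oral dosing. Oral dose was 10 mg/kg in PEG400:Tween80/water 40:10:50. IV dose was 2 mg/kg in DMSO/PEG400/water 20:60:20.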

[9] = Half life in Wistar Han rat at 10 mg/kg, po or 2 mg/kg, iv; type: ADME, organism-based; details: in vivo; how it was run: as §3
[10] = Oral bioavailability in dog at 10 mg/kg; type: ADME, organism-based, Canis lupus familiaris; details: in vivo
How it was run: (§4)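 Dog pharmacokinetics determined after intravenous and oral administration.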

[11] = Half life in dog at 10 mg/kg, po or 2 mg/kg, iv; type: ADME, organism-based, Canis lupus familiaris; details: in vivo; how it was run: as §4
[12] = Clearance in dog at 10 mg/kg, po or 2 mg/kg, iv; type: ADME, organism-based, Canis lupus familiaris; details: in vivo; how it was run: as §4
[13] = Volume of distribution at steady state in Wistar Han rat at 10 mg/kg, po or 2 mg/kg, iv; type: ADME, organism-based; details: in vivo, read-out: Vdss; how it was run: as §3
[14] = Oral bioavailability in Wistar Han rat at 10 mg/kg; type: ADME, organism-based; details: in vivo; how it was run: as §3
[15] = Volume of distribution at steady state in dog at 10 mg/kg, po or 2 mg/kg, iv; type: ADME, organism-based, Canis lupus familiaris; details: in vivo, read-out: Vdss; how it was run: as §4
Plasma [16] = assay: Stability in rat plasma; type: ADME, cell-free
Plasma [17] = assay: Stability in human plasma; type: ADME, cell-free

IC50 (Orexin receptor type 2 [1]) [nM] | Ki [2] [nM] | Ki (Orexin receptor type 2 [3]) [nM] | IC50 [4] [nM] | SMILES | Ratio IC50 (CHO-K1) | further results
33 | 12 | 7.6 | 745 | Cc1cccc(O[C@@H]2CC[C@@H](C)N(C(=O)c3ccccc3-n3nccn3)C2)n1 | 23 | 
38 |  |  | 3300 | CC(C)OC(=O)c1ccccc1C(=O)N1C[C@H](Oc2cc(C#N)ccn2)CC[C@H]1C | 87 | solubility ([5]; read-out: solubility): 115 µM (≈ 46.9 µg/mL); logD ([6]; read-out: logD): 3.6
 | 166 | 2.6 | 788 | Cc1ccnc(O[C@@H]2CC[C@@H](C)N(C(=O)c3ccccc3-n3nccn3)C2)c1 | 49 | 
11 | 120 | 1.4 |  | C[C@@H]1CC[C@@H](Oc2cc(Cl)ccn2)CN1C(=O)c1ccccc1-n1nccn1 | 51 | 
130 | 1400 | 4.5 | 1500 | C[C@@H]1CC[C@@H](Oc2cc(N(C)C)ccn2)CN1C(=O)c1ccccc1-n1nccn1 | 12 | 
21 |  |  | 7100 | CCOC(=O)c1ccccc1C(=O)N1C[C@H](Oc2cc(C#N)ccn2)CC[C@H]1C | 349 | solubility ([5]; read-out: solubility): 121 µM (≈ 47.6 µg/mL); logD ([6]; read-out: logD): 3.2; CLint scaled [7]: 37 mL/min/kg
25 |  |  | 8400 | Cc1nc(-c2ccccc2C(=O)N2C[C@H](Oc3cc(C#N)ccn3)CC[C@H]2C)no1 | 361 | clearance [8]: 30 mL/min/kg; half-life [9]: 1.3 h; solubility ([5]; read-out: solubility): 162 µM (≈ 65.4 µg/mL); bioavailability [10]: 54%; half-life [11]: 1.5 h; logD ([6]; read-out: logD): 3; clearance [12]: 4.6 mL/min/kg; Vd [13]: 1.3 L/kg; CLint scaled [7]: 23 mL/min/kg; bioavailability [14]: 26%; Vd [15]: 0.54 L/kg
16 | 350 | 0.9 | 510 | C[C@@H]1CC[C@@H](Oc2cc(S(C)(=O)=O)ccn2)CN1C(=O)c1ccccc1-n1nccn1 | 33 | 
 | 430 | 3.9 |  | C[C@@H]1CC[C@@H](Oc2cc(F)ccn2)CN1C(=O)c1ccccc1-n1nccn1 | 68 | 
 | 64 | 0.2 | 370 | C[C@@H]1CC[C@@H](Oc2cc(C(F)(F)F)ccn2)CN1C(=O)c1ccccc1-n1nccn1 | 21 | 
13 | 830 |  | 3800 | C[C@@H]1CC[C@@H](Oc2cc(C#N)ccn2)CN1C(=O)c1ccccc1-n1nccn1 | 293 | clearance [8]: 18 mL/min/kg; half-life [9]: 1.7 h; solubility ([5]; read-out: solubility): 148 µM (≈ 57.5 µg/mL); bioavailability [10]: 13%; half-life [11]: 1.1 h; logD ([6]; read-out: logD): 3; clearance [12]: 27 mL/min/kg; Vd [13]: 1.7 L/kg; CLint scaled [7]: 16 mL/min/kg; bioavailability [14]: 17%; Vd [15]: 1.5 L/kg
 | 4760 | 621 |  | Cc1cccnc1O[C@@H]1CC[C@@H](C)N(C(=O)c2ccccc2-n2nccn2)C1 |  | 
6.7 | 39 | 0.2 | 110 | CSc1ccnc(O[C@@H]2CC[C@@H](C)N(C(=O)c3ccccc3-n3nccn3)C2)c1 | 16 | 
11 | 57 | 0.6 | 310 | CCc1ccnc(O[C@@H]2CC[C@@H](C)N(C(=O)c3ccccc3-n3nccn3)C2)c1 | 28 | 
10 | 49 | 0.6 | 240 | C#Cc1ccnc(O[C@@H]2CC[C@@H](C)N(C(=O)c3ccccc3-n3nccn3)C2)c1 | 23 | 
10 | 130 | 1.8 | 380 | C[C@@H]1CC[C@@H](Oc2cc(Br)ccn2)CN1C(=O)c1ccccc1-n1nccn1 | 37 | 
 | 14000 | 2400 |  | C[C@@H]1CC[C@@H](Oc2ccccn2)CN1C(=O)c1ccccc1-n1nccn1 |  | 
7.2 | 59 | 0.4 |  | C[C@@H]1CC[C@@H](Oc2cc(I)ccn2)CN1C(=O)c1ccccc1-n1nccn1 | 57 | 
 | 140 | 1.3 |  | COc1ccnc(O[C@@H]2CC[C@@H](C)N(C(=O)c3ccccc3-n3nccn3)C2)c1 | 49 | 
45 | 360 | 3.8 | 2400 | C[C@@H]1CC[C@@H](Oc2cc(-c3ccccc3)ccn2)CN1C(=O)c1ccccc1-n1nccn1 | 54 | 
32 |  |  | > 10000 | C[C@@H]1CC[C@@H](Oc2cc(C#N)ccn2)CN1C(=O)c1ccccc1CC(F)(F)F | > 312 | solubility ([5]; read-out: solubility): 95 µM (≈ 38.3 µg/mL); logD ([6]; read-out: logD): 3.6; CLint scaled [7]: 132 mL/min/kg
9 | 37 | 2.6 | 142 | Cc1ccc(O[C@@H]2CC[C@@H](C)N(C(=O)c3ccccc3-n3nccn3)C2)nc1 | 16 | 
22 | 310 | 3.9 | 1800 | COC(=O)c1ccnc(O[C@@H]2CC[C@@H](C)N(C(=O)c3ccccc3-n3nccn3)C2)c1 | 82 | 
37 |  |  | > 10000 | C[C@@H]1CC[C@@H](Oc2cc(C#N)ccn2)CN1C(=O)c1ccccc1OC(F)F | > 314 | solubility [5]: Insoluble; logD [6]: ND(Insoluble); CLint scaled [7]: 43 mL/min/kg
95 | 470 | 6.5 | > 10000 | C[C@@H]1CC[C@@H](Oc2cc(C(=O)N(C)C)ccn2)CN1C(=O)c1ccccc1-n1nccn1 | > 105 | 
21 |  |  | 10000 | COC(=O)c1ccccc1C(=O)N1C[C@H](Oc2cc(C#N)ccn2)CC[C@H]1C | > 490 | Stability (Plasma [16]): Unstable; solubility ([5]; read-out: solubility): 151 µM (≈ 57.3 µg/mL); logD ([6]; read-out: logD): 2.9; CLint scaled [7]: < 16 mL/min/kg; Stability (Plasma [17]): Unstable
